Tests used:
Monoamine oxidase = target: T1, Monoamine oxidase (Rattus norvegicus, UniProt P19643+P21396); experiment: Binding affinity to I2-IBS, imidazoline binding site of MAO; assay type: functional
T1 sequence (P19643 whole entry): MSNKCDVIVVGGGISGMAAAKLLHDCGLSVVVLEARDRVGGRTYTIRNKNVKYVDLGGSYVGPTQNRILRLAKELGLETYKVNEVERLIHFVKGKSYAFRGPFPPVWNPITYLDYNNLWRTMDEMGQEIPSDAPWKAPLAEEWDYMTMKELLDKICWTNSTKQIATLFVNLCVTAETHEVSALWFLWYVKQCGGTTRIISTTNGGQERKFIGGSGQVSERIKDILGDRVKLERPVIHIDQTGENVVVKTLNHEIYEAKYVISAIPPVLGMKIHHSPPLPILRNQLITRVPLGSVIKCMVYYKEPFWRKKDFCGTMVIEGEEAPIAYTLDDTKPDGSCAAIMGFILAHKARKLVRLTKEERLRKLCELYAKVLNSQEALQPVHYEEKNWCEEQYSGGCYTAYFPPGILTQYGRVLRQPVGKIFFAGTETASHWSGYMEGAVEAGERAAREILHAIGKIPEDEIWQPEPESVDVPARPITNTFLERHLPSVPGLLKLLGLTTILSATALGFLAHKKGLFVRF
T1 sequence (P21396 whole entry): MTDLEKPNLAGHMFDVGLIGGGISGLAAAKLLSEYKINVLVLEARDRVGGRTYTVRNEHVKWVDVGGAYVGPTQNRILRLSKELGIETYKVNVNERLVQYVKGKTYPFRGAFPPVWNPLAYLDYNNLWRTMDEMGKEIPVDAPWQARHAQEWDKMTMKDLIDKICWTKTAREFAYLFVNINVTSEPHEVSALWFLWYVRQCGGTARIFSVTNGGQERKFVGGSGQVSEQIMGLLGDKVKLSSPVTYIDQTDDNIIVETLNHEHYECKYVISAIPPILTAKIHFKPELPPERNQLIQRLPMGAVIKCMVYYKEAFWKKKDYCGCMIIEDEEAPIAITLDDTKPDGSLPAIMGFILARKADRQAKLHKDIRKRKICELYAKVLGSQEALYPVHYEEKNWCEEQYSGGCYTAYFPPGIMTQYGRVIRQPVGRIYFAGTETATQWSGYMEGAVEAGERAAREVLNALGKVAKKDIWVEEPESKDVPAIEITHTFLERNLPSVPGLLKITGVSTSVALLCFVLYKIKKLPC

[1] = target: T2, Amine oxidase [flavin-containing] A (Rattus norvegicus, UniProt P21396); experiment: Inhibition of MAO-A in rat liver assessed as decrease in [14C]5-HT oxidation at 10 uM after 20 mins relative to control; assay type: functional; settings: read-out: Activity
T2 sequence (P21396 whole entry): T1 sequence (P21396 whole entry)
How it was run: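 Rat liver homogenate (0.5 mg/mL) in 50 mM phosphate, pH 7.4, incubated 20 min at 37 °C with 10 µM compound or vehicle. MAO-A activity read with 200 µM [14C]serotonin, before and after washing (40 000 g centrifugation, buffer wash, resuspension). Expressed as percent of unwashed vehicle-treated homogenate; duplicate experiments.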

[2] = target: T2, Amine oxidase [flavin-containing] A; experiment: Inhibition of MAO-A in rat liver assessed as inhibition of [14C]5-HT oxidation; assay type: functional
How it was run: (§1)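 Rat liver homogenized in 50 mM sodium phosphate, pH 7.5, with protease inhibitors, then filtered. 10-20 µg crude protein incubated 20 min at 37 °C with the test compound across increasing concentrations. MAO-A substrate: 200 µM [14C]5-HT. MAO-B substrate: 20 µM [14C]PEA plus 0.1 µM clorgyline. Stopped with 4 N HCl; product extracted into ethyl acetate/toluene and counted by scintillation. IC50 taken from sigmoid curves; three experiments.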

[3] = target: T2, Amine oxidase [flavin-containing] A; experiment: Residual activity at MAO-A in Sprague-Dawley rat liver at 50 mg/kg, ip; assay type: functional, organism-based; parameters: dose 50 mg/kg, route intraperitoneal; settings: read-out: Activity
How it was run: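 Male Sprague Dawley rats (about 250 g) received three i.p. injections of 50 mg/kg (10 mg/mL in DMSO/saline or saline) or vehicle, given 20 h, 4 h 30 min and 1 h 30 min before sacrifice. Four rats per group; three per vehicle control. Frozen liver homogenate assayed for MAO-A with 200 µM [14C]5-HT. Expressed relative to vehicle-treated animals.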

[4] = target: T3, Amine oxidase [flavin-containing] B (Rattus norvegicus, UniProt P19643); experiment: Inhibition of MAO-B in rat liver assessed as inhibition of [14C]PEA oxidation in presence of 0.1 uM clorgyline; assay type: functional; how it was run: as §1
T3 sequence (P19643 whole entry): T1 sequence (P19643 whole entry)

[5] = target: T3, Amine oxidase [flavin-containing] B; experiment: Decrease in MAO-B activity in Sprague-Dawley rat brain at 50 mg/kg, ip; assay type: functional, organism-based; parameters: dose 50 mg/kg, route intraperitoneal; settings: in vivo
How it was run: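 Male Sprague Dawley rats (~250 g), four per group, got three ip doses of 50 mg/kg (10 mg/mL in saline or DMSO/saline), 20 h, 4 h 30 min and 1 h 30 min before sacrifice. Brain was stored at -80 °C and homogenized in 50 mM phosphate, pH 7.5. Homogenate was incubated 20 min at 37 °C with 20 µM [14C]PEA plus 0.1 µM clorgyline. Extracted product was scintillation-counted and compared with vehicle.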

| SMILES | Log Ki (Monoamine oxidase) | inhibition at 10 µM [1] [%] | IC50 [2] [nM] | other results |
| --- | --- | --- | --- | --- |
| C1=C(C2=NCCN2)CCc2ccccc21 | -7.95 | – | – | – |
| c1ccc([C@H]2O[C@@H]2C2=NCCN2)cc1 (relative stereo) | -7.55 | – | – | – |
| OCc1ccc(-c2ccc(C3=NCCN3)o2)cc1 | – | 79 | 1200 | – |
| C(=C\c1ccccc1)/C1=NCCN1 [TRACIZOLINE] | -8.72 | – | – | – |
| c1ccc(-c2ccc(C3=NCCN3)cn2)cc1 | – | 53 | 1800 | Activity [5]: Active |

Now from value to compound, other results behind:

| Log Ki (Monoamine oxidase) | inhibition at 10 µM [1] [%] | IC50 [2] [nM] | SMILES | other results |
| --- | --- | --- | --- | --- |
| -7.68 | – | – | c1ccc(-c2ccc(C3=NCCN3)o2)cc1 [FURALINE] | – |
| – | 85 | 600 | Nc1cccc(-c2ccc(C3=NCCN3)o2)c1 [AMIFURALINE] | activity at 50 mg/kg [3]: 36%; IC50 [4]: 19100 nM |
